The text below walks through data of paper PMC8516733 (Biomedicine & pharmacotherapy = Biomedecine & …, 2021).

Several values for one entry are separate records, joined by “and”; a condition that tells them apart may be missing. Identical values can stand only once. Entries after “also recorded” stand apart in the source; their conditions may differ.

Test [1] addresses T1, cloned rat kappa opioid receptors (Rattus norvegicus, UniProt P34975). The test can be described thus: cell-based. It counts as cell-based.
In test [2] the target is T1, cloned rat kappa opioid receptors. It counts as biochemical.
The target of test [3] is cloned rat κappa opioid receptors (Rattus norvegicus, UniProt P34975). Briefly: Adenylyl cyclase assay. It counts as cell-based. To be noted: relative to Dyn (1–13)NH2; 50 μM forskolin. Summed up: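 CHO cells stably expressing the receptor were washed twice in F12 medium and labelled for 4 h with 12 μCi [3H]adenine. They were then incubated 40 min at 37 °C with forskolin, peptidase inhibitors (10 μM bestatin, 30 μM captopril, 50 μM l-leucyl-l-leucine) and test compound at 0.1–10,000 nM in 10-fold steps. The reaction was stopped with SDS/cAMP, then perchloric acid. [3H]cAMP was counted by scintillation, with [14C]cAMP used for recovery and crossover correction.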

The test system of a further test is KOR. As to conditions: cited from earlier work; for Duration of action in vivo: after a single dose.

A word on the IC50: it is the concentration that inhibits the measured activity by half. Low readings indicate greater potency in that assay, high ones weaker potency in that assay. The Kb is the equilibrium dissociation constant of an antagonist, usually derived from a functional assay.

T1 sequence (P34975 whole entry): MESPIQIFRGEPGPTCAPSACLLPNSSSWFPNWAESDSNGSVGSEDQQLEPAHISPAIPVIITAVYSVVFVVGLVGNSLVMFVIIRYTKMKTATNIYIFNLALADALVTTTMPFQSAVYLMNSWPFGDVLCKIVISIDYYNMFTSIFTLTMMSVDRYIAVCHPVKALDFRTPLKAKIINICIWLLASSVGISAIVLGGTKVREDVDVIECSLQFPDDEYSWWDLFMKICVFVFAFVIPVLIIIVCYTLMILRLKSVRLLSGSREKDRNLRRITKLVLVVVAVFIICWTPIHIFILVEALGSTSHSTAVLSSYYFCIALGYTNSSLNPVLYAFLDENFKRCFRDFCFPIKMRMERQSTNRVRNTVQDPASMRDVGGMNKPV
Sequence of cloned rat κappa opioid receptors (P34975 whole entry): as above

On to [N-Methyl-Tyr^1]zyklophin [JVA 3418], for which, in test [1], the “Efficacy, FMP blue” value was 0.14 ± 0.03. Moreover, the “Efficacy, [35S]GTPγS” value in test [2] stood at 0.10 ± 0.10. Moreover, the “Efficacy, adenylyl cyclase” value in test [3] is on record as 0.58.
Turning to `CC(C)[C@@H](CN1CC[C@@](C)(c2cccc(O)c2)[C@@H](C)C1)NC(=O)[C@H]1Cc2ccc(O)cc2CN1` [JDTic], in the test with KOR, the “Duration of action in vivo” value is on record as “lasting weeks after a single dose”.
`CC(C)=CCN1CCC2(C)c3cc(O)ccc3CC1C2C` (stereo not drawn) [Pentazocine, pentazocine]: in test [1], the “Efficacy (relative)” value came to 0.44 ± 0.04 and the IC50 was 26.6 nM.
As to [N-Allyl-Tyr^1]zyklophin [JVA 3419], the “Efficacy, FMP blue” value in test [1] is reported as 0.15 ± 0.04. Moreover, the “Efficacy, [35S]GTPγS” value in test [2] is 0.07 ± 0.17. Further, the “Efficacy, adenylyl cyclase” value in test [3] stood at 0.33.
`Oc1ccc2c3c1O[C@H]1c4[nH]c5c(c4C[C@@]4(O)[C@@H](C2)N(CC2CC2)CC[C@]314)C[C@@]1(O)[C@H]2Cc3ccc(O)c4c3[C@@]1(CCN2CC1CC1)[C@H]5O4` [nor-BNI, nor-binaltorphimine]: the “Effect of the compound alone on FMP fluorescence” value (from here on “Effect of the compound alone”) in test [1] is “Neither zyklophin nor nor-BNI alone influenced FMP fluorescence”. The “Duration of action in vivo” value in the test with KOR is “lasting weeks after a single dose”.
As for zyklophin-(1–8) [JVA 3413], the “Efficacy, FMP blue” value in test [1] is given as 0.22 ± 0.04. The “Efficacy, [35S]GTPγS” value in test [2] amounted to 0.07 ± 0.14. Moreover, the “Efficacy, adenylyl cyclase” value in test [3] is listed as 0.35.
Turning to “[N-BenzylTyr^1,cyclo(D-Asp^5,Dap^8]Dyn (1–11) amide [Zyklophin]”, in test [1], the “Effect of the compound alone” value was “Neither zyklophin nor nor-BNI alone influenced FMP fluorescence; also recorded: did not elicit a significant reduction in FMP fluorescence” and the “Efficacy, FMP blue” value is recorded as 0. Also, the antagonist equilibrium constant (Kb) in test [1] (read-out: KB from Schild regression, antagonism of U50,488) was found to be 564 nM. For the same molecule, the “Efficacy, [35S]GTPγS” value in test [2] was 0. For the same molecule, the “Efficacy, adenylyl cyclase” value in test [3] amounted to 0.23. Also, in the test with KOR (after systemic administration), the Duration of antagonism entry is “less than 12 h”.
Consider “[N-Benzyl-Tyr^1,Dap(Ac)^8]Dyn A(1–11) amide [JVA 3416]”, for which the “Efficacy, FMP blue” value in test [1] is 0.48 and 0.48 ± 0.10. Besides, the “Efficacy, [35S]GTPγS” value in test [2] turned out to be 0.26 ± 0.06. Further, the “Efficacy, adenylyl cyclase” value in test [3] stood at 1.0.
As to `CC1C2Cc3ccc(O)cc3C1(C)CCN2CC1CC1` (single isomer, unassigned; (+)) [(+)-Cyclazocine, (+)-cyclazocine], the “Effect of the compound alone” value in test [1] is given as “did not affect FMP fluorescence”.
